Source: PubChem
CHOP inhibitor: blocks CHOP induction under ER stress | CHO-K1 CHOP-promoter luciferase, tunicamycin-induced, 15-18 h | inhibition, % at 10 µM | actives 3.8% (n = 220,000) | AID 2732;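 active means compounds that reduced the stress-induced luciferase reporter signal by more than about 70% of percent inhibition, limit read from the data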;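 further: 0% = tunicamycin plus vehicle and 100% = wells without tunicamycin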
Dynein transport: blocks dynein driven cargo transport along microtubules; 3617.4 mouse cells, GR-EGFP nuclear translocation imaging; test concentration mostly 20 µM; stimulated with dexamethasone, 1 µM; stronger effect = lower value; z-score, hits read low; actives 0.47% (n = 220,000);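 active means plate z-score of nuclear minus cytoplasmic receptor signal below a set negative limit, without overly bright fluorescence or cell loss, cut at about -3.5 in these data, passing the limit was not always enough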;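 further: z-score of nuclear minus cytoplasmic ring GR-EGFP intensity difference per well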
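Buffer or medium: tet-free, stripped-serum medium; reagent: dexamethasone at 1.0 µM final, 30 min; incubation: 48 h induction, 1 h compound, 30 min dex at 37 °C; measured by: formaldehyde fixation, Hoechst nuclear stain, 10x automated fluorescence imaging; read-out: nuclear-to-cytoplasmic GR-EGFP distribution per well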
Lmaj promast: Leishmania major promastigote growth inhibition | Leishmania major promastigotes, resazurin fluorescence viability | inhibition, % at 10 µM | actives 9% (n = 200,000); in the data active means inhibition above about 50%;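 further: promastigotes grown with compound for 44 hours at 28 °C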
Autophagy HCS: alters autophagy in cells. actives 0.98% (n = 190,000). MEF GFP-LC3 puncta imaging; test concentration mostly 10 µM. AID 463193. calls only at 10 µM (by protocol);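 active means percentage of spot-positive cells more than 3 SD above its plate mean, without a fluorescence outlier flag or 80% toxicity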;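 further: spot-positive cell cutoff set from DMSO-treated cells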
MT stabilizer: stabilizes microtubules in HeLa cells | HeLa tubulin immunostaining HCS, 24 h; share of cells brighter than vehicle mean+2SD | % tubulin-high responders, % at 10 µM | actives 0.83% (n = 200,000) | AID 2205;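 active means plate Z-score above 3 for both tubulin-high and condensed-nucleus cell shares, with cell loss under 80%, at 10 µM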;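 further: anti alpha tubulin signal scored within the nucleus-defined area of each cell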
bCat nuc transl: alters nuclear translocation of beta-catenin in HeLa cells; immunofluorescence imaging; nuclear translocation activity, % at 5 µM; actives 0.3% (n = 190,000); AID 1665;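 active means nuclear translocation activity above 50% at 5 µM, with a well cell count of 50 or more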;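 further: per-cell ratio of nuclear to cytoplasmic median beta-catenin stain intensity; plate controls were DMSO negative control for no effect and GSK-3 inhibitor IX positive control for full effect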
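System: Human HeLa cells, endogenous beta-catenin | Compound dosing: 5 µM primary, 0.02–20 µM confirmation | Timing: 24 h compound exposure at 37°C, 5% CO2 | Measured by: Fluorescence imaging of beta-catenin antibody stain plus DAPI | Read-out basis: % activation of per-cell nuclear versus cytoplasmic median beta-catenin signal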
An asterisk follows results filed as active; i = inactive; . = no result given; + = active, no number. Hits are enriched below; roughly 12% of the tested compounds scored in any of these assays.

SMILES	CHOP inhibitor	Dynein transport	Lmaj promast	Autophagy HCS	MT stabilizer	bCat nuc transl
CCOC(=O)C1=C(N)n2c(s/c(=C\c3ccncc3)c2=O)=C(C(=O)OCC)C1c1ccncc1 (stereo unspecified)	42	-0.69	52*	i	2	2
COCCn1c(N)c(C(=S)NC(=O)c2cccs2)c(=O)[nH]c1=O	-30	2	.	.	.	0
Cc1ccc(Sc2ncccc2NC(=O)c2ccccc2Cl)cc1	-6	-0.62	.	.	.	2
Cc1ccsc1/C=N\NC(=O)c1n[nH]c2c1CCC2	22	0.24	4	i	25*	27
CC(C)N1CCN(Cc2ccc(C#CCCO)cc2)CC1CCO (stereo unspecified)	2	0.28	-4	i	3	1
Cc1ccc2[nH]c(=O)c3cc(C(=O)N(CCCOC(C)C)Cc4ccco4)sc3c2c1	36	0.75	75*	i	5	.
O=[N+]([O-])c1ccc(O)c2cccnc12	4	0.4	4	i	6	-1
COc1cc(OC)cc(C(=O)NCCCN2CCN(CCCNC(=O)c3cc(OC)cc(OC)c3)CC2)c1	14	-0.11	15	i	2	-5
Cc1ccc(NS(=O)(=O)c2cccc(C(=O)N/N=C/c3c(C)nn(-c4ccccc4)c3N3CCCC3)c2)c(C)c1	16	0.19	64*	i	2	-1
CC(C)Cn1c(C(C)C)nc([N+](=O)[O-])c1S(=O)(=O)c1ccc(F)cc1	-33	-3.7*	96*	i	5	-1
CC(=O)N(C)c1ccc(NC(=O)Nc2ccc(C)c(C)c2)cc1	29	-1	15	i	3	2
C(#Cc1ccccc1)C[N+]1(CC#Cc2ccccc2)CCCCC1	4	-0.095	100*	i	2	0
COc1cc(/C=N/Nc2cccc(C)c2)ccc1OC(=O)c1ccco1	42	-1.6	-5	i	7	2
O=C1c2cccc3c(N4CCCCC4)ccc(c23)C(=O)N1c1ccc(O)cc1	106*	0.32	39	+	8	1
Cn1ccnc1C1CCCCN1C(=O)c1cc(COc2ccc(F)cc2F)on1 (stereo unspecified)	20	-0.8	.	.	.	-1
O=C(NC1CCCCC1)[C@H](CSCc1ccccc1)N1Cc2ccccc2C1=O	-8	3	32	i	5	1
COc1cccc(NC(=O)c2ccc(NCCCN3CC(C)CC(C)C3)c([N+](=O)[O-])c2)c1 (stereo unspecified)	2	0.32	-4	+	3	1
O=C(Nc1cccc(C(=O)N2CCN(Cc3ccccc3)CC2)c1)c1ccccc1	23	2.4	75*	i	2	-2
Cc1cccc(NC(=O)c2cc(NC(=O)C3CCCCC3C(=O)O)ccc2Cl)n1 (stereo unspecified)	7	-0.11	3	i	2	.
CCCCOC(=O)Nc1cc(C(=O)OC)ccc1C(=O)OC	.	1.7	-3	i	2	0
Cc1ccc(NC(=O)Nc2cccc([N+](=O)[O-])c2)nc1	0	-0.017	6	i	5	2
CN1CCN(C(=O)c2cnn3c(C(F)(F)F)cc(-c4ccc5c(c4)OCO5)nc23)CC1	-18	0.72	84*	i	4	-1
CS(=O)(=O)N(CC(=O)N1CCN(c2ccccc2)CC1)c1ccccc1Cl	.	-0.81	0	i	4	.
CCn1nnnc1SCC(=O)N1CCCc2ccccc21	2	-0.6	-2	i	3	1
CC(=O)N1CSCC1C(=O)NNS(=O)(=O)c1cccc(C(F)(F)F)c1 (stereo unspecified)	7	0.54	.	.	.	0
SMILES	CHOP inhibitor	Dynein transport	Lmaj promast	Autophagy HCS	MT stabilizer	bCat nuc transl
OCCN1CCN(c2ncnc3c2c(-c2ccccc2)cn3-c2ccc(F)cc2)CC1	-36	-0.29	22	i	3	.
CCN(CC)c1nc(=S)nc(NC(C)(C)C)[nH]1	2	-0.98	95*	i	3	0
COC(=O)C(C)(C)ONC(=O)Nc1ccccc1[N+](=O)[O-]	12	0.51	6	i	2	-1
Clc1cccc(-c2nnc(SC/C=C/c3ccccc3)n2Cc2ccco2)c1	54	-1.3	14	i	37*	0
Cc1cccc(C(=O)N(c2ccccn2)C(C)c2ccco2)c1 (stereo unspecified)	-4	0.89	56*	i	3	-1
Cc1ccc(SC(C)C(=O)Nc2cccnc2)cc1 (stereo unspecified)	8	1.5	-3	i	3	-3
CCCCC(C(=O)O)C(C)CC(=O)NNC(=O)c1ccco1 (stereo unspecified)	17	-0.78	-5	i	3	0
CCOc1ccc(N2C(=O)C(CC(=O)Nc3ccc(F)cc3)N(Cc3ccccn3)C2=S)cc1 (stereo unspecified)	9	-1.2	68*	i	4	0
CC(=O)Nc1ccc(S(=O)(=O)Nc2nc3ccccc3nc2N2CCCCCC2)cc1	5	1	-6	i	1	-2
Cc1oc2c(c1C(=O)c1ccccc1)C(=O)C(=O)c1ccccc1-2	.	-1.5	100*	i	2	-1
CC(=O)Nc1ccc(Nc2c3c4c(cccc4n(C)c2=O)C(=O)c2ccccc2-3)cc1	32	2	12	i	4	-2
CCOc1cc(CNC2CCCC2)cc(Cl)c1OCc1ccc(F)cc1	19	0.38	100*	i	2	-3
CCOc1ncccc1C(=O)OCc1cc(=O)oc2c(C)c(C)ccc12	75*	-0.46	-6	i	4	-8
CCOC(=O)c1c[nH][nH]c1=O	15	0.65	.	.	.	0
CC(C)COc1ccc(CSCCNC(=S)Nc2ccccc2)cc1	83*	0.24	72*	i	12	1
Clc1ccc(-c2cc(C3CCNCC3)[nH]n2)cc1	-3	1.1	61*	i	4	2
CCOC(=O)C1=C(C)Nc2nc3ccccc3n2C1c1ccccc1 (stereo unspecified)	78*	-0.31	-3	i	2	-5
CSc1nc2ccc3nc(NC(=O)c4ccc(C)cc4)sc3c2s1	16	-0.85	8	i	5	-4
c1ccc(Nc2cccc(Nc3ccccc3)c2)cc1	74*	-1.1	30	i	2	-2
Cc1ccc(S(=O)(=O)/N=C2/NC(=O)/C(=C/c3ccc(Br)o3)S2)cc1	20	-0.59	51*	i	3	0
CC(=O)NC1C(=O)N=C(SCC(=O)Nc2cccc(Cl)c2)NC1=O (stereo unspecified)	-2	0.15	-9	i	3	0
Cc1ccc(CNC(=O)CCc2nc(-c3cccs3)no2)cc1	26	-0.73	-6	i	2	.
O=C(/C=C/c1ccccc1)NC(NC(=S)Nc1cccc(O)c1)C(Cl)(Cl)Cl (stereo unspecified)	57	0.39	93*	i	2	-3
COc1ccc(C(=O)NNC(=O)C(NC(=O)c2ccccc2NC(=O)c2ccco2)C(C)C)cc1 (stereo unspecified)	30	0.13	67*	i	3	0
